Source: ChEMBL document CHEMBL2010794, “Discovery of nor-seco himbacine analogs as thrombin receptor antagonists” (Bioorg Med Chem Lett, 2012)
Activity calls are given as the source filed them. No cut-off for these calls is given here.

Experiments:
[1] = biological target: T1, Proteinase-activated receptor 1 (Homo sapiens, UniProt P25116); assay: Displacement of [3H]haTRAP from human PAR1 after 1 hr by TopCount scintillation counting
T1 sequence (P25116 whole entry): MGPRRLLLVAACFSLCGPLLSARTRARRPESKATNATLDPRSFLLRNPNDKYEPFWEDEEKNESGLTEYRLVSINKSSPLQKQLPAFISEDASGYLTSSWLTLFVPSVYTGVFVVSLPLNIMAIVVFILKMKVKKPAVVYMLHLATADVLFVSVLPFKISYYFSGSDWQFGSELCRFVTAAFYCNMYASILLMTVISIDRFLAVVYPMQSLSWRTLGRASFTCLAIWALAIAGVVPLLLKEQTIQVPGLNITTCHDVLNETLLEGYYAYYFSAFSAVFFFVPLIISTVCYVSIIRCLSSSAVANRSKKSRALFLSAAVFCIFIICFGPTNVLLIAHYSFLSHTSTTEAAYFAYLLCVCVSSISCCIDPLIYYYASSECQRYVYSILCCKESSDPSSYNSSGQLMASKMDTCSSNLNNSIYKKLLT
In short: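 PAR-1 receptors isolated from human platelets; competition binding against [³H]haTRAP radioligand; values expressed as IC₅₀ (nM).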

[2] = AUC (0 to 6 hrs) in rat at 10 mg/kg, po; format: ADME, organism-based; design: time < 6 hr, dose 10 mg/kg, route oral; details: plasma
In short: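 Rats given a single 10 mg/kg oral dose in 0.4% methylcellulose; plasma levels followed up to 6 h; AUC from 0 to 6 h reported in ng h/mL.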

Cynomolgus monkey [3] = assay: Ex-vivo inhibition of PAR1 in cynomolgus monkey assessed as inhibition of haTRAP-induced platelet aggregation at 1 mg/kg, po up to 6 hrs by aggregometry; format: functional, organism-based; design: dose 1 mg/kg; details: Macaca fascicularis
In short: (§1)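 Cynomolgus monkeys dosed orally in 20% PEG-HPBCD (hydrochloride salt for the 7a-hydroxy series); blood sampled at various times up to 24 h; haTRAP added to whole blood at 1 µM to trigger aggregation, measured by aggregometer; result given as % reduction in haTRAP-induced aggregation at the stated dose and time.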

Cynomolgus monkey [4] = assay: Ex-vivo inhibition of PAR1 in cynomolgus monkey assessed as inhibition of haTRAP-induced platelet aggregation at 3 mg/kg, po at 24 hrs by aggregometry; format: functional; details: Macaca fascicularis; in short: as §1
[5] = AUC (0 to 24 hrs) in cynomolgus monkey at 1 mg/kg, po; format: ADME, organism-based, Macaca fascicularis; design: time < 24 hr, dose 1 mg/kg, route oral; details: plasma
Cynomolgus monkey [6] = assay: Ex-vivo inhibition of PAR1 in cynomolgus monkey assessed as inhibition of haTRAP-induced platelet aggregation at 1 mg/kg, po by aggregometry; format: functional, organism-based; design: dose 1 mg/kg; details: Macaca fascicularis; in short: as §1
Cynomolgus monkey [7] = assay: Ex-vivo inhibition of PAR1 in cynomolgus monkey assessed as inhibition of haTRAP-induced platelet aggregation at 3 mg/kg, po at 6 hrs by aggregometry; format: functional; details: Macaca fascicularis; in short: as §1
[8] = AUC (0 to 24 hrs) in cynomolgus monkey plasma at 3 mg/kg, po; format: ADME, organism-based, Macaca fascicularis; design: time < 24 hr, dose 3 mg/kg, route oral
Cynomolgus monkey [9] = assay: Ex-vivo inhibition of PAR1 in cynomolgus monkey assessed as inhibition of haTRAP-induced platelet aggregation at 1 mg/kg, po at 24 hrs by aggregometry; format: functional; details: Macaca fascicularis; in short: as §1
[10] = AUC (0 to 24 hrs) in cynomolgus monkey plasma at 1 mg/kg, po; format: ADME, organism-based, Macaca fascicularis; design: time < 24 hr, dose 1 mg/kg, route oral

Row | Structure (SMILES) | IC50 ([1]; read-out: IC50) [µM] | AUC(0-t) at 6 h [2] [ng·h/mL] | other results
1 | CC[C@H]1[C@H](/C=C/c2ccc(-c3cccc(C(F)(F)F)c3)cn2)[C@@H]2[C@@H](C)OC(=O)[C@@H]2C[C@@H]1C | 0.024 |  | 
2 | CC[C@H]1[C@H](/C=C/c2ccc(-c3ccsc3)cn2)[C@@H]2[C@@H](C)OC(=O)[C@]2(O)C[C@@H]1C | 0.0046 | 397 | 
3 | CC[C@H]1[C@H](/C=C/c2ccc(-c3cccc(C)c3)cn2)[C@@H]2[C@@H](C)OC(=O)[C@@H]2C[C@@H]1C | 0.045 |  | 
4 | CC[C@H]1[C@H](/C=C/c2ccc(-c3cccc(C#N)c3)cn2)[C@@H]2[C@@H](C)OC(=O)[C@]2(O)C[C@@H]1C | 0.02 | 1080 | 
5 | CC[C@H]1[C@H](/C=C/c2ccc(N3CCCC3)cn2)[C@@H]2[C@@H](C)OC(=O)[C@]2(O)C[C@@H]1C [listing 1 of 2 here] | 0.064 | 486 | 
6 | CC[C@H]1[C@H](/C=C/c2ccc(-c3ccccc3)cn2)[C@@H]2[C@@H](C)OC(=O)[C@]2(O)C[C@@H]1C | 0.0064 | 3300 | 
7 | CC[C@H]1[C@H](/C=C/c2ccc(-c3cccc(F)c3)cn2)[C@@H]2[C@@H](C)OC(=O)[C@]2(O)C[C@@H]1C | 0.027 | 1140 | inhibition (Cynomolgus monkey [3]): Active; inhibition in vivo at 3 mg/kg (Cynomolgus monkey [4]): 100%; AUC(0-t) at 24 h [5]: 4280 ng·h/mL
8 | CC[C@H]1[C@H](/C=C/c2ccc(-c3cccc(OC)c3)cn2)[C@@H]2[C@@H](C)OC(=O)[C@]2(O)C[C@@H]1C |  |  | inhibition (Cynomolgus monkey [6]): inactive
9 | CC[C@H]1[C@H](/C=C/c2ccc(-c3ccccc3OC)cn2)[C@@H]2[C@@H](C)OC(=O)[C@]2(O)C[C@@H]1C | 0.0081 | 168 | 
10 | CC[C@H]1[C@H](/C=C/c2ccc(N3CCCC3)cn2)[C@@H]2[C@@H](C)OC(=O)[C@]2(O)C[C@@H]1C [listing 2 of 2 here] |  |  | inhibition in vivo at 3 mg/kg (Cynomolgus monkey [7]): 100%
11 | CC[C@H]1[C@H](/C=C/c2ccc(-c3ccccc3C)cn2)[C@@H]2[C@@H](C)OC(=O)[C@]2(O)C[C@@H]1C | 0.033 | 3160 | 
12 | CC[C@H]1[C@H](/C=C/c2ccc(-c3ccccc3C)cn2)[C@@H]2[C@@H](C)OC(=O)[C@]2(O)C[C@@H]1C.Cl |  |  | AUC(0-t) at 24 h [8]: 2720 ng·h/mL; inhibition in vivo at 3 mg/kg (Cynomolgus monkey [7]): 55%
13 | CC[C@H]1[C@H](/C=C/c2ccc(-c3cccc(C)c3)cn2)[C@@H]2[C@@H](C)OC(=O)[C@]2(O)C[C@@H]1C.Cl |  |  | AUC(0-t) at 24 h [8]: 2770 ng·h/mL; inhibition in vivo at 3 mg/kg (Cynomolgus monkey [7]): 100%
14 | CC[C@H]1[C@H](/C=C/c2ccc(-c3ccccc3)cn2)[C@@H]2[C@@H](C)OC(=O)[C@@H]2C[C@@H]1C | 0.0088 | 672 | 
15 | CC[C@H]1[C@H](/C=C/c2ccc(-c3ccoc3)cn2)[C@@H]2[C@@H](C)OC(=O)[C@]2(O)C[C@@H]1C | 0.0086 | 148 | 
16 | CC[C@H]1[C@H](/C=C/c2ccc(-c3cccc(C#N)c3)cn2)[C@@H]2[C@@H](C)OC(=O)[C@]2(O)C[C@@H]1C.Cl |  |  | inhibition in vivo at 1 mg/kg (Cynomolgus monkey [9]): 60%; AUC(0-t) at 24 h [10]: 6280 ng·h/mL
17 | CC[C@H]1[C@H](/C=C/c2ccc(-c3cccc(C#N)c3)cn2)[C@@H]2[C@@H](C)OC(=O)[C@@H]2C[C@@H]1C | 0.021 |  | 
18 | CC[C@H]1[C@H](/C=C/c2ccc(-c3ccc(C#N)cc3)cn2)[C@@H]2[C@@H](C)OC(=O)[C@]2(O)C[C@@H]1C |  |  | IC50 [1]: Not Active
